Compound activity (PubChem)
Runt-SMMHC FRET = inhibitors of RUNX1 Runt–CBFb-SMMHC binding, primary screen, biochemical, FRET, Cerulean-Runt, Venus-CBFb-SMMHC, uHTS; Runt-related transcription factor 1 (Homo sapiens) + Core-binding factor subunit beta …; Cerulean-Runt/Venus-CBFb-SMMHC FRET ratio 530/480, 1 h; inhibition, % at 20 µM; hit rate 0.74% among 220,000; AID 1434, 2008;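 active means mean inhibition across duplicate retests at 20 µM reaching about 50%, limit read from the data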;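 further: inhibitors lower the FRET ratio by blocking Runt binding to CBFb-SMMHC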
Runt-CBFb FRET = inhibitors of RUNX1 Runt–CBFb binding, primary screen, biochemical, FRET, Cerulean-Runt, Venus-CBFb, uHTS | Runt-related transcription factor 1 (Homo sapiens) + Core-binding factor subunit beta … | hit rate 0.46% among 220,000 | inhibition, % at 20 µM | Cerulean-Runt/Venus-CBFb FRET ratio 530/480, 1 h | AID 1496, 2009;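 active means inhibition over about 50% at 20 µM in the single-dose screen, limit read from the data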
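test system = Cerulean-Runt domain fusion protein, energy donor | probe or stimulus = Venus-CBFb binding partner, 100 nM | incubation = two 1 h room-temperature incubations shielded from light | detection = fluorescence energy transfer, 422 nm excitation, 530/480 nm emission | measure = loss of energy transfer signal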
RanGTP-Imp inh = inhibitors of RanGTP-importin-beta interaction, primary screen, biochemical, FRET, CFP-Ran, YFP-importin-beta, homogeneous | Ran GTPase (GTP-bound) - importin-beta complex | cell-free CFP-Ran/YFP-importin-beta FRET ratio | inhibition, % (no concentration beside the values) | hit rate 1.1% among 300,000 | AID 2216, 2009;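 active means more than half of the replicate wells show a fall in the fluorescence ratio signal beyond about 16%, limit read from the data, passing the limit was not always enough; inconclusive means exactly half of the replicate wells pass the set limit; inactive means fewer than half of replicates pass the limit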
Hck-Nef inh = inhibitors of Nef-activated human Hck kinase, primary screen, biochemical, Z-Lyte FRET, 384-well, Hck-YEEI | Tyrosine-protein kinase HCK (Homo sapiens), P08631 | Recombinant Hck-YEEI plus Nef, Z-Lyte FRET kinase assay | inhibition, % at 20 µM | hit rate 0.68% among 220,000;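 active means Hck-Nef kinase inhibition above about 50%, limit read from the data; inactive means inhibition below that limit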
Target sequence (P08631 whole entry, looked up): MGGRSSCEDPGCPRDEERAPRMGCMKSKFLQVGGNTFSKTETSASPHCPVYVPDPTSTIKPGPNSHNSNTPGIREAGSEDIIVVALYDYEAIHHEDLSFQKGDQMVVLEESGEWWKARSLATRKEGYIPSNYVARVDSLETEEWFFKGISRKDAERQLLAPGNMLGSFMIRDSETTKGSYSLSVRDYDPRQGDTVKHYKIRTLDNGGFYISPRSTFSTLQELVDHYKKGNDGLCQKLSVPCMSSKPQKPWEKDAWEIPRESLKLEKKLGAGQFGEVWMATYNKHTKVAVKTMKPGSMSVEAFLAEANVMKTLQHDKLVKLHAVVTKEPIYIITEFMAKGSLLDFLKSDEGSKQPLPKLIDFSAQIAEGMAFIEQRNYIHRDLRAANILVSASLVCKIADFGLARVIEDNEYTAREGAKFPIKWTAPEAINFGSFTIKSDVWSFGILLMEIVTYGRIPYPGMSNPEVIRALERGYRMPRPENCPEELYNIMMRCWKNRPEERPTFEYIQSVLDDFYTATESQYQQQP
YIC FRET counter = YIC intramolecular FRET probe signal interference, dose response, counter-screen for RanGTP-importin-beta inhibitor project, biochemical, fluorescence FRET | Purified YIC probe, intramolecular FRET ratio YFP/CFP | hit rate 40% among 1,000 | shares compounds with RanGTP-Imp inh | AID 435026, 2010 | IC50, µM;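 active means fitted half-maximal inhibitory concentration no more than tenfold above the top dose tested; inconclusive means flat fit with 30 to 70% activity, or poor fit; inactive means half-maximal concentration beyond tenfold above the top dose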
Each line names hits and unclear results; the compound was inactive in the other large screens (follow-up assays come after a bar, where shown). Most compounds without a hit are left out; they make up all but 1.9% or so of the library.

N#CC1=C(N)C(C#N)(C#N)C(c2cccnc2)C2CC(c3ccccc3)CC=C12 (stereo unspecified)	none
COC(=O)CCCC1=CC2=CC(=O)C(C)(OC(=O)c3cccs3)C(=O)C2=CN1Cc1ccccc1 (stereo unspecified)	none
Cc1cc(Cl)ccc1OC(C)C(=O)NNC(=O)C1CCCCC1C(=O)O (stereo unspecified)	none (no result: Runt-SMMHC FRET, Runt-CBFb FRET, Hck-Nef inh)
CCCN(CCC)CC(O)Cn1cc(/C=C/C(=O)c2cccs2)c2ccccc21 (stereo unspecified)	none
O=c1cc(-c2ccccc2Cl)oc2cc(O)cc(O)c12	none
CC1CCCCN1C(=O)Cn1c(=O)oc2cc(S(=O)(=O)N3CCCC3)ccc21 (stereo unspecified)	RanGTP-Imp inh 17 (no result: Runt-SMMHC FRET, Runt-CBFb FRET, Hck-Nef inh) | YIC FRET counter inactive
COc1cc([C@@H]2[C@H]3CN(C)CC=C3C(C#N)=C(N)C2(C#N)C#N)cc2c1OCO2	Runt-SMMHC FRET 62.0, RanGTP-Imp inh 23.9 | YIC FRET counter 5.69
COc1ccccc1C1C(C(N)=O)=C(C)Nc2ncnn21 (stereo unspecified)	RanGTP-Imp inh 23 | YIC FRET counter inactive
CCOC(=O)N1CC=C2C(C#N)=C(N)C(C#N)(C#N)[C@H](c3ccsc3)[C@H]2C1	none
CCOC(=O)C1(CC2CCCCO2)CCN(C(=O)Nc2ccc3c(c2)OCO3)CC1 (stereo unspecified)	RanGTP-Imp inh 22 | YIC FRET counter inactive
COc1ccc(N2CCN(C(=O)c3c(C)nn(-c4ccccc4)c3C)CC2)cc1	none
COCCNC(=O)/C(C#N)=C/c1cn(CC(=O)NCc2ccco2)c2ccccc12	RanGTP-Imp inh 27 | YIC FRET counter 44
COc1ccc(NC(=O)N2CCCCCC2)cc1	RanGTP-Imp inh 21.3 | YIC FRET counter inactive
Cc1noc(C)c1COC(=O)/C=C/c1ccccc1Cl	none
CCC(=O)N/C(=N\OCc1ccc(F)cc1)c1nonc1NC(=O)CC	none
Nc1ccc(S(=O)(=O)Nc2nccc(/C=C/c3cccc(Br)c3)n2)cc1	none (no result: Runt-SMMHC FRET, Runt-CBFb FRET, Hck-Nef inh)
COc1ccccc1N1C(=O)C2C(c3ccc(F)cc3)NN(C(=O)c3ccc(C)cc3)C2C1=O (stereo unspecified)	none
C=CCN(Cc1ccc(OC)c(OC)c1)C(=O)c1cc2cc(F)ccc2[nH]1	none (no result: Runt-SMMHC FRET, Runt-CBFb FRET, Hck-Nef inh)
Cn1c(N)c(C(=O)COC(=O)C2(c3ccc(F)cc3)CCCC2)c(=O)n(C)c1=O	RanGTP-Imp inh 22 | YIC FRET counter inactive
Oc1c(C(Nc2nc3ccccc3s2)c2ccco2)ccc2cccnc12 (stereo unspecified)	RanGTP-Imp inh 21.6 | YIC FRET counter inactive
c1ccc(CSc2ccc(-c3ccco3)nn2)cc1	none
O=C(CSc1nnc(-c2ccc(F)cc2)o1)Nc1ccc(S(=O)(=O)N2CCCC2)cc1	RanGTP-Imp inh 17 | YIC FRET counter inactive
CC(C)(C)c1ccc(C(=O)Nc2ccc(O)c3c(=O)cc(-c4cccc(Cl)c4)oc23)cc1	none
Clc1cccc(-c2ccc(C=Nc3ccc(N4CCOCC4)cc3)o2)c1Cl	RanGTP-Imp inh 23.2 | YIC FRET counter inactive
CCC(=O)Nc1ccc(N/C(N)=N/c2nc(C)cc(C)n2)cc1	RanGTP-Imp inh 17.2 | YIC FRET counter inactive
COCCNC(=O)/C(C#N)=C/c1c(N2CCN(c3ccc(OC)cc3)CC2)nc2c(C)cccn2c1=O	RanGTP-Imp inh 19 (no result: Runt-SMMHC FRET, Runt-CBFb FRET, Hck-Nef inh) | YIC FRET counter 46
COc1cccc(C2=NOC(C(=O)Nc3cc(C)on3)C2)c1 (stereo unspecified)	RanGTP-Imp inh 19 | YIC FRET counter inactive
Cc1nnc(Sc2nc3c(c(=O)n(C)c(=O)n3C)n2Cc2ccccc2Cl)s1	RanGTP-Imp inh 17.3 (no result: Runt-SMMHC FRET, Runt-CBFb FRET) | YIC FRET counter inactive
Cc1c(C=O)cnn1CCC(=O)O	RanGTP-Imp inh 23 (no result: Runt-SMMHC FRET, Runt-CBFb FRET) | YIC FRET counter inactive
Cc1nc(Nc2cnc(/C=C/c3cc(C(=O)Nc4cccc(C(F)(F)F)c4)ccc3C)cn2)cc(N2CCNCC2)n1	RanGTP-Imp inh 41.2 (no result: Runt-SMMHC FRET, Runt-CBFb FRET, Hck-Nef inh) | YIC FRET counter 18.2
Cc1c(CC(=O)N2CCN(C(=O)C3COc4ccccc4O3)CC2)c(=O)oc2cc(O)c(Cl)cc12 (stereo unspecified)	RanGTP-Imp inh 44 (no result: Runt-SMMHC FRET, Runt-CBFb FRET, Hck-Nef inh) | YIC FRET counter 2.9
CCOC(=O)c1cc(C(=O)NCc2ccc(Cl)cc2Cl)nn1C	none
Cc1ccccc1NC(=O)/C(C#N)=C\c1cn(CC(=O)O)c2ccccc12	RanGTP-Imp inh 20 (no result: Runt-SMMHC FRET, Runt-CBFb FRET) | YIC FRET counter 51
CCCCc1nnc(NC(=O)C2CC(=O)N(Cc3ccccc3)C2)s1 (stereo unspecified)	none (no result: Runt-SMMHC FRET, Runt-CBFb FRET, Hck-Nef inh)
CCOc1ccc(S(=O)(=O)NCc2ccc3c(c2)OCO3)cc1C(=O)O	none (no result: Runt-SMMHC FRET, Runt-CBFb FRET, Hck-Nef inh)
COc1cc(OC)cc(-c2cc3nc(C)cc(N4CCN(C(=O)c5ccco5)CC4)n3n2)c1	RanGTP-Imp inh 28.9 | YIC FRET counter 3.68
Cc1ccc(S(=O)(=O)NC(C(=O)N2CCOCCOCCOCC2)c2ccccc2)cc1 (stereo unspecified)	none
CC(=O)c1cccc(OCC(=O)N(C)CC(=O)Nc2ccc(F)cc2)c1	RanGTP-Imp inh 65 | YIC FRET counter inactive
O=C(N/C(=C/c1ccc(Br)cc1)C(=O)N1CCCCC1)c1ccccc1F	none (no result: Runt-SMMHC FRET, Runt-CBFb FRET, Hck-Nef inh)
O=C(Cn1ccc2ccccc2c1=O)NCC(=O)N1CCCCC1	none (no result: Runt-SMMHC FRET, Runt-CBFb FRET, Hck-Nef inh)
CCOC(=O)c1c(N2C(=O)Nc3ccccc3N2O)sc2c1CCCC2	RanGTP-Imp inh 20.3 | YIC FRET counter inactive
COc1ccccc1C(=O)Nc1nc2ccccc2s1	none (no result: Runt-SMMHC FRET, Runt-CBFb FRET, Hck-Nef inh)
COCCN1C=C(C(=O)OC)C(c2ccc(Cl)cc2)C(C(=O)OC)=C1	Runt-SMMHC FRET 105, Runt-CBFb FRET 94, RanGTP-Imp inh 41, Hck-Nef inh 75 | YIC FRET counter 13
CCC1(CC)NC(=O)N(CC(=O)OCC(=O)Nc2ccc(F)c(F)c2F)C1=O	none
O=C(O)c1ccccc1C(=O)Nc1ccc(Br)c2cccnc12	RanGTP-Imp inh 17 | YIC FRET counter inactive
CCOC(=O)c1ccc(CNC(=O)CSc2nnc(-c3ccncc3)o2)cc1	RanGTP-Imp inh 25.9 | YIC FRET counter inactive
Cc1ccc(S(=O)(=O)N(C)Cc2ccc(C(=O)N/N=C3\CC(=O)CC(C)(C)C3)cc2)cc1	RanGTP-Imp inh 18.6 | YIC FRET counter inactive
COc1ccccc1OCC(=O)NCC1CCCN(Cc2cnn(C)c2C)C1 (stereo unspecified)	none (no result: Runt-SMMHC FRET, Runt-CBFb FRET, Hck-Nef inh)
CCC(C)(C)c1ccc2c(c1)C(=O)c1ccccc1C2=O	none
O=C(c1ccc(Cl)c(NC2=NC3CS(=O)(=O)CC3S2)c1)N1CCN(c2ccc(F)cc2)CC1 (stereo unspecified)	none (no result: Runt-SMMHC FRET, Runt-CBFb FRET, Hck-Nef inh)
COc1ccc(CCNc2oc(-c3ccco3)nc2C#N)cc1	RanGTP-Imp inh 26 | YIC FRET counter inactive
N#Cc1nc(-c2ccco2)oc1NCCc1ccccc1	none
